# L929 necroptosis: blocks zVAD induced death of L929 cells. AID 1377. L929 zVAD necroptosis rescue, ATP luminescence, 24 h; with zVAD 60 µM. hit rate 0.38% among 220,000. viability rescue, % at 10 µM;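 active means activation, scaled between plate controls, above about 75%, limit read from the data; inactive means activation under that limit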
# RBBP9 inh: human RBBP9 hydrolase inhibition | O75884 | recombinant RBBP9, FP-Rh probe fluorescence polarization | inhibition, % at 7.94 µM | hit rate 0.2% among 220,000 | AID 1515;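 active means inhibition above the campaign mean of all tested compounds plus 3 SD, cut at about 14% in these data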
#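 Test system: recombinant human RBBP9. Quantity: 2.5 µM RBBP9 dispensing solution, before mixing. Detection: FP readout at 525/598 nm. Reagent: Serine-hydrolase probe FP-Rh, 375 nM pre-mixing. Measure: % inhibition. Control set: DMSO-treated enzyme wells and wells lacking RBBP9. Buffer or medium: Tris-NaCl-Pluronic buffer, pH 8.0. Times: preincubation 30 min plus labeling 45 min at 25 °C.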
# TNF necrop inh: blocks TNF-alpha induced death of Jurkat FADD-/- cells; Jurkat FADD-/- TNF necroptosis rescue, ATP luminescence, 24 h; 0 = TNF only, 100 = no-TNF cells; activation (protection from cell death), % at 10 µM; hit rate 0.068% among 220,000; AID 463075;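 active means activation, meaning protection from cell death, of at least 50% relative to plate controls; inactive means activation below 50%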;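 further: necroptosis triggered by 40 ng/mL TNF-alpha added together with compound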
# Wee1 degr inh: inhibitors of human Wee1 degradation; P30291; HeLa Luc-Wee1K328M stability, luciferase luminescence; 100% = proteasome inhibitor MG132 effect; reporter increase, % at 5 µM; hit rate 1.2% among 220,000;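 active means activation above the mean of all tested compounds plus 3 SD, set per screening run, cut at about 8.8% in these data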;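 further: cells exposed to compound for 20 h before luminescence read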
# Target sequence (P30291 whole entry K328M): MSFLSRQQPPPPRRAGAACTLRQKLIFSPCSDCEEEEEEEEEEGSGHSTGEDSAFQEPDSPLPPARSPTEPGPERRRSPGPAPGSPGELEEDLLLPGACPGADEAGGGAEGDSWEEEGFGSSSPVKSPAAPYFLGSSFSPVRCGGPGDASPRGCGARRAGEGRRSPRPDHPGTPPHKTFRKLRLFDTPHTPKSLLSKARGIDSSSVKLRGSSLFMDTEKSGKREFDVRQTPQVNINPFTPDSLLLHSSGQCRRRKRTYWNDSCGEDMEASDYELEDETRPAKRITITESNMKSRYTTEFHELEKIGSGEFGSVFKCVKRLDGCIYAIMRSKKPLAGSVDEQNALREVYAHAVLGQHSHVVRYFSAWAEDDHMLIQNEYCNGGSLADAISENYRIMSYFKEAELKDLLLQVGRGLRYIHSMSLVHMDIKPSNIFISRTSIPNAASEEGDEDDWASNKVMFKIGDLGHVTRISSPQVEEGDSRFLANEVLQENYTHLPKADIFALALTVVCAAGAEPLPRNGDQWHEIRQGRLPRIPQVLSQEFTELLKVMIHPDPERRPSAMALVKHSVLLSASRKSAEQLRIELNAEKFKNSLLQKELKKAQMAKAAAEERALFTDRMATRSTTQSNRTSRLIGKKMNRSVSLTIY
# PfM18AAP inh-1: blocks P. falciparum M18 aspartyl aminopeptidase. inhibition, % at 7.35 µM. hit rate 1.2% among 290,000. recombinant PfM18AAP, H-Glu-NHMec fluorogenic cleavage;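 active means inhibition above the campaign mean inhibition over all tested compounds plus 3 SD, cut at about 28% in these data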
# p97 ATPase inh: human p97 ATPase inhibition | inhibition, % at 8 µM | hit rate 0.42% among 220,000 | P55072 | AID 1481 | recombinant p97 ATPase, Kinase-Glo ATP luminescence, 3 h; in the data active means inhibition above about 15%
# PfM18AAP inh-2: confirmation of Plasmodium falciparum M18 aspartyl aminopeptidase inhibitors | recombinant PfM18AAP, H-Glu-NHMec fluorogenic cleavage | inhibition, % at 7.35 µM | shares compounds with PfM18AAP inh-1 | hit rate 28% among 2,400;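 active means mean inhibition over replicate wells above the hit cutoff set for the earlier primary screen, cut at about 29% in these data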
# CTSL1 counter: Cathepsin L (human) inhibition, confirmation. shares compounds with PfM18AAP inh-1. purified cathepsin L1, Z-Leu-Arg-MCA fluorescence. inhibition, % at 5.96 µM. 2,400 tested, under 10 active. AID 2178;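 active means average inhibition across replicates above the hit cutoff set in the earlier primary screen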
# A number is an active result; – = inactive; · = no result given. Hits are enriched below; roughly 2.7% of the tested compounds scored in any of these assays.
SMILES,L929 necroptosis,RBBP9 inh,TNF necrop inh,Wee1 degr inh,PfM18AAP inh-1,p97 ATPase inh,PfM18AAP inh-2,CTSL1 counter
COc1cc(/C=C/C(=O)NC(=O)c2ccccc2O)ccc1OC(C)=O,·,·,·,·,–,·,·,·
COc1cc(OC)c(C(=O)NCCCN2CCOCC2)cc1OC,–,–,–,–,56.6,–,–,–
CN(C)/N=C/c1ccc([N+](=O)[O-])cc1[N+](=O)[O-],–,–,–,–,34,–,–,–
O=c1cc(CN2CCOCC2)c2ccc(O)c(O)c2o1,·,·,·,·,36,·,–,–
CCOC(=O)/C(=C/C=C1\Sc2ccccc2N1CC)C(C)=O,–,–,–,–,43,–,–,–
Cc1cccc(/C=N/NC(=O)c2cc(C3CC3)nc3ccccc23)n1,·,·,·,·,–,·,·,·
COc1cc([N+](=O)[O-])ccc1-c1ccc(/C=N\n2cnnc2)o1,·,·,·,·,44,·,–,–
Cc1cccc2sc(NNC(=O)C3COc4ccccc4O3)nc12 (centres undefined),–,–,–,–,36,–,–,–
Fc1ccc(N=c2ssnc2Cl)c(F)c1,–,–,–,–,32,–,–,–
Cc1cccc(Nc2nc(NCc3ccco3)c3ccccc3n2)c1,–,–,–,–,–,–,·,·
COc1cc2cccc(OC)c(=O)c2c(OC)c1OC,–,–,–,–,–,–,·,·
CC(Oc1cc(F)ccc1[N+](=O)[O-])C(=O)N(C)CC(=O)Nc1ccccc1C(F)(F)F (centres undefined),–,–,–,–,–,–,·,·
Cc1ccc2nc(NC(=O)Cc3cccs3)sc2c1,–,–,–,–,–,–,·,·
CCOC(=O)N1CCc2c(sc(N)c2C#N)C1,–,–,–,–,39,–,–,–
Nc1c(C(=O)c2ccccc2)sc2nsc(SCCN3CCCC3)c12,–,–,–,–,35.1,–,–,–
O=C(NCc1ccccn1)c1n[nH]c2ccccc12,–,–,–,–,37,–,–,–
OCCC1CN(C/C=C/c2ccco2)CCN1Cc1ccccc1 (centres undefined),·,·,·,·,–,·,·,·
CSc1nc2nc3c(cn2n1)C(=O)CC(c1ccccc1)C3 (centres undefined),–,–,–,–,34,–,–,–
Cc1c(Cl)cccc1NC(=S)NC1CCN(C(C)C)CC1,–,–,–,–,–,–,·,·
CC[n+]1c(/C=C(\C)OC)sc2ccccc21,–,–,–,–,–,–,·,·
Cc1ccc(C(CCNC(C)c2cccs2)c2ccco2)cc1 (centres undefined),–,–,–,–,–,–,·,·
C#CCN(C(=O)c1ccc(OC)c(OC2CCN(C(C)C)CC2)c1)C1CCCCC1,·,·,·,·,–,·,·,·
CCOC(=O)c1sc(NC(=O)c2ccccc2)cc1C,–,–,–,–,–,–,·,·
COCCCn1c(=O)c2ccccc2n2c(=S)[nH]nc12,·,·,·,·,35,·,–,–
O=C(CSc1nnnn1-c1ccc(F)cc1)Nc1ccccc1F,·,·,·,·,–,·,·,·
SMILES,L929 necroptosis,RBBP9 inh,TNF necrop inh,Wee1 degr inh,PfM18AAP inh-1,p97 ATPase inh,PfM18AAP inh-2,CTSL1 counter
Cc1ccc(/C=N/Nc2nncn2N)cc1,·,·,·,·,40,·,–,–
Cc1ccc(C(C(=O)NC(C)(C)C)N(Cc2cccs2)C(=O)c2csnn2)cc1 (centres undefined),–,–,–,–,35,–,–,–
Cc1csc2c(SCC(=O)NNS(=O)(=O)c3cccc(C(F)(F)F)c3)ncnc12,–,–,–,–,36,–,–,–
O=C(O)CC(NC(=O)CC(c1ccccc1)c1ccccc1)c1cccc([N+](=O)[O-])c1 (centres undefined),·,·,·,·,–,·,·,·
Cc1c(NC(=O)C(=O)/C=C(\O)c2ccc(Br)cc2)c(=O)n(-c2ccccc2)n1C,–,–,–,–,–,–,·,·
N#CC1=C(N)Oc2cc(N)ccc2C1c1cccnc1 (centres undefined),·,–,–,–,–,–,·,·
O=C(Nc1ccccc1F)N1CCc2ccccc2C1,·,·,·,·,–,·,·,·
CC(NC(=O)c1cc(F)c(F)cc1Cl)C1CC2CCC1C2 (centres undefined),·,·,·,·,–,·,·,·
C=CCn1c(-c2ccoc2)n[nH]c1=S,–,–,–,–,49,–,–,–
Cc1ccc2oc(=O)c(/C=C(\O)c3ccco3)nc2c1,–,–,–,–,50,–,–,–
O=C(N/N=C1\C(=O)c2cccc3cccc1c23)c1ccc(O)cc1,–,–,–,–,–,–,·,·
O=C1C=C(Nc2cccc(O)c2)CC(c2ccco2)C1 (centres undefined),–,–,–,–,44,–,–,–
CCN(CC)CCOC(=O)c1ccc(NC(=O)/C=C/c2cccs2)cc1,–,–,–,–,–,–,·,·
O=C(NCc1ccccc1Cl)c1cc(C(=O)C2CC2)c[nH]1,·,·,·,·,–,·,·,·
COc1ccc(NC(=O)NNC(=O)c2ccc3ccccc3c2O)c(OC)c1,·,·,·,·,35.6,·,–,–
CCOC(=O)c1[nH]c2ccc(Br)cc2c1NC(=O)CCN1CCOCC1,–,–,–,–,–,–,·,·
S=c1[nH]c(-c2ccccc2)cn1/N=C/c1cccs1,–,–,–,–,47.4,–,39.4,–
O=c1cc(-c2ccc(O)cc2)oc2c(O)c(O)c(O)c(O)c12,–,–,–,–,52,–,–,–
CCCn1cc(CN2CCC(N3CCC(C(=O)N4CCOCC4)CC3)CC2)c(C)n1,–,–,–,–,–,–,·,·
Cc1sc(-n2c(C)cc(/C=N/n3cnnc3)c2C)c(C#N)c1C,–,–,–,–,36,–,–,–
Cc1ccc(Cl)cc1NC(=S)Nn1cnnc1,·,·,·,·,77,·,63,–
CCN(CC)c1ccc2c(c1)OC(N)=C(C#N)C2c1cccnc1 (centres undefined),–,–,–,–,45,–,–,–
CCNC(=S)NNc1ccccc1,–,–,–,–,–,–,·,·
NNc1nc(-c2ccccc2Cl)nc2ccccc12,·,·,·,·,45,·,–,–
O=C(CSc1ncccn1)NC1CCS(=O)(=O)C1 (centres undefined),·,·,·,·,–,·,·,·
Nn1cnnc1N/N=C/c1ccc(F)cc1,·,·,·,·,42,·,–,–
Cc1c(C(=O)Nc2ccccc2F)sc2ncn(CC(=O)N3CCOCC3)c(=O)c12,·,·,·,·,–,·,·,·
COc1ccc2nc(C)cc(SCC(=O)N/N=C/c3ccc(O)c(O)c3)c2c1,–,–,–,–,60.4,–,63.5,–

# Screening results deposited in PubChem BioAssay by several laboratories.
